Test results taken from ChEMBL document CHEMBL1155633, “New lignan glycosides with potent antiinflammatory effect, isolated from Justicia ciliata” (J Nat Prod, 2000).
Calls of active or inactive are those of the source. The calls are words filed in the database; no cut-off is given here.

What was measured:
[1] = test system: N9; assay: Antiinflammatory activity against mouse N9 cells assessed as inhibition of LPS/IFN-gamma-induced TNFalpha generation treated 1 hr before LPS challenge assessed after 24 hrs; type: functional, cell-based
In short: (§1)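 TNF-α release assay. Cells were pretreated with compound at 37 °C for 1 h and then stimulated for 24 h. N9 microglia were in Iscove's medium with 2% heat-inactivated FCS at 8×10^4 cells/well and were stimulated with LPS 10 μg/mL. RAW 264.7 cells were in DMEM with 5% FCS at 2×10^5 cells/well and were stimulated with LPS 1 μg/mL. Medium was stored at -70 °C until assay.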

[2] = species: Mus musculus; assay: Antiinflammatory activity against mouse […] cells assessed as inhibition of LPS-induced TNFalpha generation treated 1 hr before LPS challenge assessed after 24 hrs; type: functional, cell-based; in short: as §1
[3] = Antiinflammatory activity against mouse […] cells assessed as inhibition of LPS-induced nitrite accumulation at 3 uM treated 1 hr before LPS challenge assessed after 24 hrs; type: functional
In short: (§2)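 RAW 264.7 macrophages were plated at 2×10^5 cells/well in DMEM with 5% FCS and adhered overnight. They were pretreated 1 h at 37 °C with compound or 0.5% DMSO vehicle, then stimulated with E. coli 0111:B4 LPS 1 μg/mL for 24 h. Medium nitrite was read by Griess reaction (10 min at RT, A550) against an NaNO₂ standard. Mean ± s.e.m., n=3; IC50 from concentration–response.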

[4] = Antiinflammatory activity against mouse […] cells assessed as inhibition of LPS-induced nitrite accumulation at 10 uM treated 1 hr before LPS challenge assessed after 24 hrs; type: functional; in short: as §2
[5] = Antiinflammatory activity against mouse […] cells assessed as inhibition of LPS-induced nitrite accumulation at 30 uM treated 1 hr before LPS challenge assessed after 24 hrs; type: functional; in short: as §2
[6] = Antiinflammatory activity against mouse […] cells assessed as inhibition of LPS-induced nitrite accumulation treated 1 hr before LPS challenge assessed after 24 hrs; type: functional, cell-based; in short: as §2
[7] = test system: N9; assay: Antiinflammatory activity against mouse N9 cells assessed as inhibition of LPS/IFN-gamma-induced nitrite accumulation at 10 uM treated 1 hr before LPS challenge assessed after 24 hrs
[8] = test system: N9; assay: Antiinflammatory activity against mouse N9 cells assessed as inhibition of LPS/IFN-gamma-induced nitrite accumulation at 30 uM treated 1 hr before LPS challenge assessed after 24 hrs
[9] = Antiinflammatory activity against mouse […] cells assessed as inhibition of LPS-induced nitrite accumulation at 0.1 mM treated 1 hr before LPS challenge assessed after 24 hrs; type: functional
In short: (§3)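 RAW 264.7 cells in DMEM with 5% FCS seeded at 2×10^5 cells/well and allowed to adhere overnight. Pretreated 1 h at 37 °C with compound or 0.5% DMSO (final), then stimulated with 1 μg mL⁻¹ E. coli 0111:B4 LPS for 24 h. Medium nitrite measured by Griess reaction (absorbance 550 nm) using an NaNO₂ standard curve. Mean ± s.e.m., n=3.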

[10] = Antiinflammatory activity against mouse […] cells assessed as inhibition of LPS-induced nitrite accumulation at 0.3 mM treated 1 hr before LPS challenge assessed after 24 hrs; type: functional; in short: as §3
[11] = Antiinflammatory activity against mouse […] cells assessed as inhibition of LPS-induced nitrite accumulation at 1 mM treated 1 hr before LPS challenge assessed after 24 hrs; type: functional; in short: as §3
[12] = test system: N9; assay: Antiinflammatory activity against mouse N9 cells assessed as inhibition of LPS/IFN-gamma-induced nitrite accumulation treated 1 hr before LPS challenge assessed after 24 hrs

**Q.** For `COc1cc2c(O[C@@H]3OC[C@](O)(CO[C@@H]4OC[C@@H](O)[C@H](O)[C@H]4O)[C@H]3O[C@@H]3OC[C@H](O)[C@H](O)[C@H]3O)c3c(c(-c4ccc5c(c4)OCO5)c2cc1OC)C(=O)OC3` [CILIATOSIDE A], which Activity [1] is on record?
**A.** inactive

**Q.** What about the Activity [2] of the same compound?
**A.** inactive

**Q.** And the inhibition at 3 µM [3]?
**A.** 22%

**Q.** What about the inhibition at 10 µM [4] of the same compound?
**A.** 18.7%

**Q.** And the inhibition at 30 µM [5]?
**A.** 11.9%

**Q.** What about the IC50 [6] of the same compound?
**A.** 27.1 µM

**Q.** What about the inhibition at 10 µM [7] of the same compound?
**A.** 46.7%

**Q.** What about the inhibition at 30 µM [8] of the same compound?
**A.** 37.9%

**Q.** Which results are given for `COc1cc2c(O[C@@H]3OC[C@](O)(CO[C@@H]4OC[C@@H](O)[C@H](O)[C@H]4O)[C@H]3O[C@@H]3OC[C@H](O)[C@H](O[C@@H]4OC[C@](O)(CO)[C@H]4O)[C@H]3O)c3c(c(-c4ccc5c(c4)OCO5)c2cc1OC)C(=O)OC3` [CILIATOSIDE B]?
**A.** Activity [1]: inactive; Activity [2]: inactive; inhibition at 3 µM [3]: 20.7%; inhibition at 10 µM [4]: 20.5%; inhibition at 30 µM [5]: 12.4%; IC50 [6]: 29.4 µM; inhibition at 10 µM [7]: 42.8%; inhibition at 30 µM [8]: 36.5%

**Q.** For `COC(=O)[C@@H](N)CCCNC(=N)N[N+](=O)[O-]` [L-NAME], which IC50 [6] is on record?
**A.** 510 µM

**Q.** And the inhibition at 100 µM [9]?
**A.** 16.8%

**Q.** And the inhibition at 300 µM [10]?
**A.** 15.6%

**Q.** What about the inhibition at 1000 µM [11] of the same compound?
**A.** 6.6%

**Q.** What about the IC50 [12] of the same compound?
**A.** 630 µM
